Results published in ChEMBL document CHEMBL3826907, “Design, synthesis and anti-P. falciparum activity of pyrazolopyridine-sulfonamide derivatives” (Bioorg Med Chem, 2016).

Columns and labels:
Plasmodium falciparum [1] = assay: Antimalarial activity against chloroquine-resistant Plasmodium falciparum W2; type: functional, organism-based
Outline: (§1)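 P. falciparum W2 cultured in human A+ erythrocytes in RPMI 1640 with human serum, sorbitol-synchronized to rings. Parasitemia 0.05%, hematocrit 1.5%. […] Three freeze-thaw cycles, then HRPII sandwich ELISA read at 450 nm. IC50 from non-linear regression dose–response curves, three separate experiments (±SD).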

[2] = Selectivity index, ratio of MLD50 for african green monkey BGM cells to IC50 for chloroquine/sulfadoxine-resistant Plasmodium falciparum W2; type: toxicity, cell-based; conditions: read-out: Selectivity Index
Outline: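 Selectivity index calculated from the BGM MLD50 (24 h MTT, 570 nm, non-linear regression) and the W2 IC50 (72 h HRPII ELISA in A+ erythrocytes).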

Plasmodium falciparum [3] = assay: Antimalarial activity against chloroquine/sulfadoxine-resistant Plasmodium falciparum W2 infected in human A+ erythrocytes assessed as reduction in parasite growth after 72 hrs by HRP2 detection based ELISA; type: functional, organism-based; conditions: W2, 72 h; outline: as §1
[4] = Cytotoxicity against african green monkey BGM cells after 24 hrs by MTT assay; type: cell-based; conditions: chlorocebus aethiops, read-out: MLD50
Outline: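 MTT (3 mg/mL) was added, the supernatant was removed after 3 h, and the dye was dissolved in DMSO. Read at 570 nm. MLD50 (minimal lethal dose for 50% of cells) taken from non-linear regression dose–response curves.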

Plasmodium falciparum [5] = assay: Antimalarial activity against chloroquine-resistant and mefloquine-sensitive Plasmodium falciparum W2 infected in human A+ erythrocytes after 72 hrs by HRP2 detection based ELISA; type: functional, organism-based; conditions: W2, 72 h; outline: as §1

Row | Compound | IC50 (Plasmodium falciparum [1]) | selectivity ratio [2] | IC50 (Plasmodium falciparum [3]) | CC50 at 24 h [4] | IC50 (Plasmodium falciparum [5])
1 | O=Cc1cn(-c2ccnc3cc(Cl)ccc23)nn1 | 1.4 µM | – | – | – | –
2 | CCOC(=O)c1cnc2c(cnn2-c2ccccc2)c1NCCCCNS(=O)(=O)c1ccc(C)cc1 | – | 172 | 3.46 µM | 596 µM | –
3 | N#Cc1cnc2c(cnn2-c2ccccc2)c1NCCCCNS(=O)(=O)c1ccc(Cl)cc1 | – | 55.7 | 7.5 µM | 418 µM | –
4 | CCOC(=O)c1cnc2c(cnn2-c2ccccc2)c1NCCCCNS(=O)(=O)c1ccc(Cl)cc1 | – | > 278 | 3.6 µM | > 1000 µM | –
5 | N#Cc1cnc2c(cnn2-c2ccccc2)c1NCCCCN | – | 101 | 5 µM | 503 µM | –
6 | CCOC(=O)c1cnc2c(cnn2-c2ccccc2)c1NCCCCNS(=O)(=O)c1ccc(F)cc1 | – | 241 | 4.12 µM | 993 µM | –
7 | Cc1ccc(S(=O)(=O)NCCCCNc2c(C#N)cnc3c2cnn3-c2ccccc2)cc1 | – | 189 | 3.6 µM | 682 µM | –
8 | CCOC(=O)c1cnc2c(cnn2-c2ccccc2)c1NCCCCNS(=O)(=O)c1ccc(OC)cc1 | – | 107 | 9.3 µM | 995 µM | –
9 | COc1ccc(S(=O)(=O)NCCCCNc2c(C#N)cnc3c2cnn3-c2ccccc2)cc1 | – | 99.6 | 5 µM | 498 µM | –
10 | CCOC(=O)c1cnc2c(cnn2-c2ccccc2)c1NCCCCNS(=O)(=O)c1ccccc1 | – | 126 | 6.52 µM | 822 µM | –
11 | COc1ncnc(NS(=O)(=O)c2ccc(N)cc2)c1OC [SULFADOXINE] | – | 20.7 | 15 µM | 310 µM | –
12 | N#Cc1cnc2c(cnn2-c2ccccc2)c1NCCCCNS(=O)(=O)c1ccccc1 | – | 59 | 4.2 µM | 248 µM | –
13 | Cc1cc(Nc2ccc3ccccc3c2)n2nc(C(F)(F)F)nc2n1 | – | – | – | – | 0.023 µM
14 | N#Cc1cnc2c(cnn2-c2ccccc2)c1NCCCCNS(=O)(=O)c1ccc(F)cc1 | – | 54.6 | 9.3 µM | 508 µM | –
